# In ChEMBL document CHEMBL5058577, “EUbOPEN Chemogenomics Library 2 (Multiplex)” (2022):
# Tested on: U2OS
# Experiment: Multiplex assay against U2OS
# Type: toxicity, cell-based
# Conditions: human
# In short: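 Phenotypes for tubulin, mitochondrial mass and membrane permeability are expressed as per cents of healthy-nucleus cells. Cells were stained live at seeding with Hoechst33342, BioTracker Green Microtubule Cytoskeleton Dye, MitoTracker Red and Annexin V Alexa Fluor 680, then imaged after compound addition on a CQ1 microscope at 37°C and 5% CO2. Machine-learning gating in CellPathfinder separated Hoechst high-intensity objects from normal cells, divided normal cells by nuclear state (healthy, pyknosed, fragmented) and divided pyknosed cells into mitotic or apoptotic.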
# [1] = 12 h, 1 µM, compound concentration 1 uM, replicate 1
# [2] = 12 h, 1 µM, compound concentration 1 uM, replicate 2
# [3] = 12 h, 10 µM, compound concentration 10 uM, replicate 1
# [4] = 12 h, 10 µM, compound concentration 10 uM, replicate 2
# [5] = 24 h, 1 µM, compound concentration 1 uM, replicate 1
# [6] = 24 h, 1 µM, compound concentration 1 uM, replicate 2
# [7] = 24 h, 10 µM, compound concentration 10 uM, replicate 1
# [8] = 24 h, 10 µM, compound concentration 10 uM, replicate 2
# [9] = 48 h, 1 µM, compound concentration 1 uM, replicate 1
# [10] = 48 h, 1 µM, compound concentration 1 uM, replicate 2
# [11] = 48 h, 10 µM, compound concentration 10 uM, replicate 1
# [12] = 48 h, 10 µM, compound concentration 10 uM, replicate 2
smiles,measurement,setting,value
Cc1noc(-c2ccc(-c3ccc(CC(=O)O)cc3)cc2)c1NC(=O)O[C@H](C)c1ccccc1Cl,Population Apoptotic (%),[1],95%
same,Population Fragmented Nuclei (%),[1],21%
same,Population Healthy Nuclei (%),[1],69%
same,Population Hoechst High Intensity Objects (%),[1],4%
same,Population Membrane Permeable-Phenotype (%),[1],7%
same,Population Mitochondria Different-Phenotype (%),[1],5%
same,Population Mitotic Cells (%),[1],5%
same,Population Normal (%),[1],95%
same,Population Pyknosed Nuclei (%),[1],9%
same,Population Tubulin-Different-Phenotype (%),[1],4%
same,Total Cell Count,[1],231
same,Population Apoptotic (%),[2],85%
same,Population Fragmented Nuclei (%),[2],19%
same,Population Healthy Nuclei (%),[2],74%
same,Population Hoechst High Intensity Objects (%),[2],0%
same,Population Membrane Permeable-Phenotype (%),[2],2%
same,Population Mitochondria Different-Phenotype (%),[2],2%
same,Population Mitotic Cells (%),[2],14%
same,Population Normal (%),[2],99%
same,Population Pyknosed Nuclei (%),[2],7%
same,Total Cell Count,[2],101
same,Population Apoptotic (%),[3],78%
same,Population Fragmented Nuclei (%),[3],29%
same,Population Healthy Nuclei (%),[3],61%
same,Population Hoechst High Intensity Objects (%),[3],2%
same,Population Membrane Permeable-Phenotype (%),[3],11%
same,Population Mitochondria Different-Phenotype (%),[3],4%
same,Population Mitotic Cells (%),[3],21%
same,Population Normal (%),[3],97%
same,Population Pyknosed Nuclei (%),[3],9%
same,Population Tubulin-Different-Phenotype (%),[3],6%
same,Total Cell Count,[3],242
same,Population Apoptotic (%),[4],71%
same,Population Fragmented Nuclei (%),[4],11%
same,Population Healthy Nuclei (%),[4],83%
same,Population Membrane Permeable-Phenotype (%),[4],6%
same,Population Mitochondria Different-Phenotype (%),[4],2%
same,Population Mitotic Cells (%),[4],28%
same,Population Pyknosed Nuclei (%),[4],5%
same,Total Cell Count,[4],138
same,Population Apoptotic (%),[5],96%
same,Population Fragmented Nuclei (%),[5],19%
same,Population Healthy Nuclei (%),[5],70%
same,Population Hoechst High Intensity Objects (%),[5],2%
same,Population Membrane Permeable-Phenotype (%),[5],5%
same,Population Mitochondria Different-Phenotype (%),[5],4%
same,Population Mitotic Cells (%),[5],3%
same,Population Normal (%),[5],97%
same,Population Pyknosed Nuclei (%),[5],9%
same,Population Tubulin-Different-Phenotype (%),[5],3%
same,Total Cell Count,[5],277
same,Population Apoptotic (%),[6],77%
same,Population Fragmented Nuclei (%),[6],15%
same,Population Healthy Nuclei (%),[6],77%
same,Population Hoechst High Intensity Objects (%),[6],0%
same,Population Membrane Permeable-Phenotype (%),[6],4%
same,Population Mitochondria Different-Phenotype (%),[6],3%
same,Population Mitotic Cells (%),[6],22%
same,Population Normal (%),[6],99%
same,Population Pyknosed Nuclei (%),[6],7%
same,Population Tubulin-Different-Phenotype (%),[6],6%
same,Total Cell Count,[6],125
same,Population Apoptotic (%),[7],92%
same,Population Fragmented Nuclei (%),[7],24%
same,Population Healthy Nuclei (%),[7],65%
same,Population Hoechst High Intensity Objects (%),[7],1%
same,Population Membrane Permeable-Phenotype (%),[7],11%
same,Population Mitochondria Different-Phenotype (%),[7],2%
same,Population Mitotic Cells (%),[7],7%
same,Population Normal (%),[7],98%
same,Population Pyknosed Nuclei (%),[7],10%
same,Population Tubulin-Different-Phenotype (%),[7],5%
same,Total Cell Count,[7],260
same,Population Apoptotic (%),[8],90%
same,Population Fragmented Nuclei (%),[8],12%
same,Population Healthy Nuclei (%),[8],80%
same,Population Hoechst High Intensity Objects (%),[8],2%
same,Population Membrane Permeable-Phenotype (%),[8],7%
same,Population Mitotic Cells (%),[8],9%
same,Population Normal (%),[8],97%
same,Population Pyknosed Nuclei (%),[8],7%
same,Population Tubulin-Different-Phenotype (%),[8],4%
same,Total Cell Count,[8],154
same,Population Apoptotic (%),[9],97%
same,Population Fragmented Nuclei (%),[9],15%
same,Population Healthy Nuclei (%),[9],75%
same,Population Hoechst High Intensity Objects (%),[9],1%
same,Population Membrane Permeable-Phenotype (%),[9],6%
same,Population Mitochondria Different-Phenotype (%),[9],3%
same,Population Mitotic Cells (%),[9],2%
same,Population Normal (%),[9],98%
same,Population Pyknosed Nuclei (%),[9],9%
same,Population Tubulin-Different-Phenotype (%),[9],3%
same,Total Cell Count,[9],408
same,Population Apoptotic (%),[10],86%
same,Population Fragmented Nuclei (%),[10],18%
same,Population Healthy Nuclei (%),[10],72%
same,Population Hoechst High Intensity Objects (%),[10],0%
same,Population Mitochondria Different-Phenotype (%),[10],4%
same,Population Mitotic Cells (%),[10],13%
same,Population Normal (%),[10],100%
same,Population Pyknosed Nuclei (%),[10],8%
same,Population Tubulin-Different-Phenotype (%),[10],4%
same,Total Cell Count,[10],170
same,Population Apoptotic (%),[11],92%
same,Population Fragmented Nuclei (%),[11],19%
same,Population Healthy Nuclei (%),[11],72%
same,Population Hoechst High Intensity Objects (%),[11],3%
same,Population Membrane Permeable-Phenotype (%),[11],7%
same,Population Mitochondria Different-Phenotype (%),[11],3%
same,Population Mitotic Cells (%),[11],7%
same,Population Normal (%),[11],96%
same,Population Pyknosed Nuclei (%),[11],8%
same,Population Tubulin-Different-Phenotype (%),[11],5%
same,Total Cell Count,[11],344
same,Population Apoptotic (%),[12],85%
same,Population Fragmented Nuclei (%),[12],9%
same,Population Healthy Nuclei (%),[12],78%
same,Population Hoechst High Intensity Objects (%),[12],4%
same,Population Membrane Permeable-Phenotype (%),[12],6%
same,Population Mitochondria Different-Phenotype (%),[12],2%
same,Population Mitotic Cells (%),[12],14%
same,Population Normal (%),[12],95%
same,Population Pyknosed Nuclei (%),[12],11%
same,Population Tubulin-Different-Phenotype (%),[12],4%
same,Total Cell Count,[12],241
